From ChEMBL document CHEMBL3046016, “Antifeedant and growth inhibitory effects of some neo-clerodane diterpenoids isolated from Clerodendron species (Verbenaceae) on Earias vitella and Spodoptera litura” (2003)

Key:
Format in all cases: functional
Earias vittella [1] = experiment: Insecticidal activity against pupal stage of Earias vitella assessed as pupal weight at 0.5 ug/cm3 administered through artificial diet containing Abelmoschus esculentus seed powder (reference value: 88.2 +/- 4.01 mg)
Earias vittella [2] = experiment: Insecticidal activity against third-instar larval stage of Earias vitella assessed as larval mortality at 0.5 ug/cm3 administered through artificial diet containing Abelmoschus esculentus seed powder (reference value: 4%)
Spodoptera litura [3] = experiment: Insecticidal activity against male adult Spodoptera litura in compound-treated castor leaves assessed as adult longevity time at 0.5 ug/cm2 (reference value: 9.4 +/- 0.48 days)
Earias vittella [4] = experiment: Insecticidal activity against male adult Earias vitella assessed as adult longevity time at 0.5 ug/cm3 administered through artificial diet containing Abelmoschus esculentus seed powder (reference value: 8.2 +/- 0.4 days)
Earias vittella [5] = experiment: Insecticidal activity against adult Earias vitella assessed as adult deformity at 0.5 ug/cm3 administered through artificial diet containing Abelmoschus esculentus seed powder (reference value: 4%)
Earias vittella [6] = experiment: Insecticidal activity against pupal stage of Earias vitella assessed as pupal duration time at 0.5 ug/cm3 administered through artificial diet containing Abelmoschus esculentus seed powder (reference value: 6.4 +/- 0.21 days)
Spodoptera litura [7] = experiment: Insecticidal activity against female adult Spodoptera litura in compound-treated castor leaves assessed as adult longevity time at 0.5 ug/cm2 (reference value: 10 +/- 0.63 days)
Spodoptera litura [8] = experiment: Insecticidal activity against pupal stage of Spodoptera litura in compound-treated castor leaves assessed as pupal mortality at 0.5 ug/cm2 relative to control
Spodoptera litura [9] = experiment: Insecticidal activity against pupal stage of Spodoptera litura in compound-treated castor leaves assessed as pupal duration time at 0.5 ug/cm2 (reference value: 9.2 +/- 0.74 days)
Earias vittella [10] = experiment: Antifeedant activity against third-instar larval stage of Earias vitella assessed as decrease in diet consumption at 0.5 ug/cm3 administered through artificial diet containing Abelmoschus esculentus seed powder after 24 hr relative to acetone-treated control; parameters: scale not given: the % may be the effect or the level left
Procedure, shortened: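 Artificial diet was modified Klein medium with bhendi (Abelmoschus esculentus) seed powder in place of alfalfa. Compound in acetone was mixed into bhendi meal 12 h before diet preparation so the solvent evaporated. One 3 g diet cube was given to five freshly molted third-instar larvae in a muslin-covered container. After 24 h the cubes were weighed. %AF = 100 − (treated/control)×100.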

Spodoptera litura [11] = experiment: Antifeedant activity against third-instar larval stage of Spodoptera litura in compound-treated castor leaves assessed as decrease in diet consumption at 0.5 ug/cm2 after 24 hr by no-choice leaf disk assay relative to acetone-treated control; parameters: scale not given: the % may be the effect or the level left
Procedure, shortened: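 Larvae were reared on castor leaves at 25 ± 2 °C. In a no-choice test, compound in acetone was painted on the abaxial side of castor leaf disks and air-dried. Five freshly molted third-instar larvae, starved 4 h, were placed per Petri dish with wet cotton. There were five replicates. After 24 h, consumed leaf area was read on a leaf area meter. %AF = 100 − (treated/control)×100.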

Earias vittella [12] = experiment: Insecticidal activity against female adult Earias vitella assessed as adult longevity time at 0.5 ug/cm3 administered through artificial diet containing Abelmoschus esculentus seed powder (reference value: 8.6 +/- 0.48 days)
Spodoptera litura [13] = experiment: Insecticidal activity against third-instar larval stage of Spodoptera litura in compound-treated castor leaves assessed as total larval duration time at 0.5 ug/cm2 (reference value: 12.4 +/- 0.48 days)
Spodoptera litura [14] = experiment: Insecticidal activity against third-instar larval stage of Spodoptera litura in compound-treated castor leaves assessed as larval mortality at 0.5 ug/cm2 relative to control
Earias vittella [15] = experiment: Insecticidal activity against third-instar larval stage of Earias vitella assessed as total larval duration time at 0.5 ug/cm3 administered through artificial diet containing Abelmoschus esculentus seed powder (reference value: 8.2 +/- 0.48 days)
Spodoptera litura [16] = experiment: Insecticidal activity against pupal stage of Spodoptera litura in compound-treated castor leaves assessed as pupal weight at 0.5 ug/cm2 (reference value: 302.4 +/- 5.9 mg)
Earias vittella [17] = experiment: Insecticidal activity against pupal stage of Earias vitella assessed as pupal mortality at 0.5 ug/cm3 administered through artificial diet containing Abelmoschus esculentus seed powder (reference value: 8%)
Spodoptera litura [18] = experiment: Insecticidal activity against adult Spodoptera litura in compound-treated castor leaves assessed as adult emergence at 0.5 ug/cm2 relative to control
Spodoptera litura [19] = experiment: Insecticidal activity against adult Spodoptera litura in compound-treated castor leaves assessed as adult deformity at 0.5 ug/cm2 relative to control
Earias vittella [20] = experiment: Insecticidal activity against adult Earias vitella assessed as adult emergence at 0.5 ug/cm3 administered through artificial diet containing Abelmoschus esculentus seed powder (reference value: 88%)

SMILES: C/C=C(\C)C(=O)O[C@H]1C[C@@H](OC(C)=O)[C@@]2(C(=O)OC)CO[C@H]3[C@@H](O)[C@@](C)([C@]45O[C@@]4(C)[C@@H]4C[C@H]5O[C@@H]5OC=C[C@@]54O)[C@H]4[C@]1(CO[C@]4(O)C(=O)OC)[C@@H]32 [AZADIRACHTIN A]
- Activity (Earias vittella [1]): 59.2 mg
- mortality (Earias vittella [2]): 68%
- Time (Spodoptera litura [3]): 7.2 days
- Time (Earias vittella [4]): 6.6 days
- Activity (Earias vittella [5]): 25%
- Time (Earias vittella [6]): 8.4 days
- Time (Spodoptera litura [7]): 7 days
- mortality at 0.5 µg/cm2 (Spodoptera litura [8]): 28%
- Time (Spodoptera litura [9]): 11 days
- Activity (Earias vittella [10]): 79.2%
- Activity (Spodoptera litura [11]): 79.2%
- Time (Earias vittella [12]): 6.8 days
- Time (Spodoptera litura [13]): 13.9 days
- mortality at 0.5 µg/cm2 (Spodoptera litura [14]): 78%
- Time (Earias vittella [15]): 11 days
- Activity (Spodoptera litura [16]): 247.2 mg
- mortality (Earias vittella [17]): 37.5%
- Activity (Spodoptera litura [18]): 42.8%
- Activity (Spodoptera litura [19]): 28.5%
- Activity (Earias vittella [20]): 37%
